Laboratory results as given in ChEMBL document CHEMBL1132144, “Synthesis of 9-O-substituted derivatives of 9-hydroxy-5, 6-dimethyl-6H-pyrido[4,3-b]carbazole-1-carboxylic acid (2-(dimethylamino)ethyl)amide and their 10- and 11-methyl analogues with improved antitumor activity” (J Med Chem, 1999).
Several values for one entry are separate records, joined by “and”; a condition that tells them apart may be missing. Equal entries are not always repeated.

Legend:
B16 = test: Inhibition of murine B16 melanoma cell proliferation measured by the MTT assay; type: functional, cell-based; details: Mus musculus
How it was run: (§1)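 Murine L1210 leukemia and B16 melanoma cells were grown in RPMI 1640 with 10% fetal calf serum, 2 mM L-glutamine, penicillin/streptomycin and 10 mM HEPES (pH 7.4). Cells were exposed to nine serial drug dilutions in triplicate for about four doubling times (L1210 48 h, B16 96 h), then read by microculture tetrazolium (MTT) assay. IC50 is the concentration halving optical density versus untreated controls, averaged over ≥2 independent experiments.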

Mus musculus [1] = test: Percent median survival time of mice injected with B16 melanoma, at a intraperitoneal compound dose of 20 mg/kg
Mus musculus [2] = test: Long-term survivors among 6 mice infected with P388 leukemia, scored on day 60 at 160 mg/kg dose; type: functional
How it was run: (§2)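 B6D2F1 mice in groups of 6–7 were inoculated ip on day 0 with 10^6 P388 cells. Dihydrochloride salts were dissolved in water and given iv on day 1 or on days 1, 5 and 9. Doses ranged from a low nontoxic dose to a toxic one. Long-term survivors were counted at day 60.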

Mus musculus [3] = test: Long-term survivors among 6 mice infected with P388 leukemia, scored on day 60 at 80 mg/kg dose; type: functional; how it was run: as §2
Mus musculus [4] = test: Percent median survival time of mice intraperitoneally injected with P388 leukemia was determined from tested at 160 mg/kg at day1 dose to that of control; type: functional
How it was run: (§3)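 P388 leukemia in B6D2F1 mice (groups of 6–7), 10^6 cells inoculated ip on day 0. Dihydrochloride salts were dissolved in water and given iv on day 1 or on days 1, 5, 9. Three doses were tested, then five if active. %T/C = median survival treated/control × 100, reported at the optimal dose (no toxic death, weight loss <20%), from one or two representative experiments.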

L1210 = test: Inhibition of murine L1210 leukemia cell proliferation measured by the MTT assay; type: functional, cell-based; details: Mus musculus; how it was run: as §1
Mus musculus [5] = test: Percent median survival time of mice intraperitoneally injected with P388 leukemia was determined from tested at 80 mg/kg at day1,5,9 dose to that of control; type: functional; details: route intraperitoneal; how it was run: as §3
Mus musculus [6] = test: Long-term survivors among 6 mice infected with P388 leukemia, scored on day 60 at 40 mg/kg dose; type: functional; how it was run: as §2
Mus musculus [7] = test: Long-term survivors among 6 mice infected with P388 leukemia, scored on day 90 at 20 mg/kg dose; type: functional
Mus musculus [8] = test: Percent median survival time of mice intraperitoneally injected with P388 leukemia was determined from tested at 40 mg/kg at day1,5,9 dose to that of control; type: functional; details: route intraperitoneal; how it was run: as §3
Mus musculus [9] = test: Long-term survivors among 7 mice infected with P388 leukemia, scored on day 90 at 10 mg/kg dose; type: functional
Mus musculus [10] = test: Percent median survival time of mice injected with B16 melanoma, at a intraperitoneal compound dose of 10 mg/kg
Mus musculus [11] = test: Percent median survival time of mice injected with P388 leukemia, at a subcutaneous compound dose of 20 mg/kg; type: functional
Mus musculus [12] = test: Long-term survivors among 7 mice infected with P388 leukemia, scored on day 60 at 20 mg/kg dose on day 1; type: functional
How it was run: (§4)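 B6D2F1 mice in groups of 6–7 received 10^6 P388 cells ip on day 0. Dihydrochloride salts dissolved in water were injected iv on day 1 or on days 1, 5 and 9, at three doses and then five. Read-outs were % T/C (median survival treated/control × 100) and long-term survivors on day 60, both at the optimal dose (no toxic death, weight loss <20%).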

Mus musculus [13] = test: Long-term survivors among 7 mice infected with B16 melanoma, scored on day 90 at 20 mg/kg dose on day 1; type: functional
Mus musculus [14] = test: Percent median survival time of mice injected with B16 melanoma, at a intraperitoneal compound dose of 5 mg/kg
Mus musculus [15] = test: Percent median survival time of mice injected with P388 leukemia, at a subcutaneous compound dose of 10 mg/kg; type: functional
Mus musculus [16] = test: Percent median survival time of mice injected with P388 leukemia, at a intravenous compound dose of 5 mg/kg
Mus musculus [17] = test: Long-term survivors among 7 mice infected with B16 melanoma, scored on day 90 at 10 mg/kg dose on day 1; type: functional
Mus musculus [18] = test: Long-term survivors among 7 mice infected with P388 leukemia, scored on day 60 at 10 mg/kg dose on day 1; type: functional; how it was run: as §4
Mus musculus [19] = test: Percent median survival time of mice injected with B16 melanoma, at a intraperitoneal compound dose of 40 mg/kg
Mus musculus [20] = test: Long-term survivors among 7 mice infected with B16 melanoma, scored on day 90 at 160 mg/kg dose on day 1; type: functional
Mus musculus [21] = test: Percent median survival time of mice injected with P388 leukemia, at a subcutaneous compound dose of 160 mg/kg; type: functional
Mus musculus [22] = test: Long-term survivors among 7 mice infected with P388 leukemia, scored on day 60 at 160 mg/kg dose on day 1; type: functional; how it was run: as §4
Mus musculus [23] = test: Percent median survival time of mice injected with P388 leukemia, at a intravenous compound dose of 80 mg/kg
Mus musculus [24] = test: Long-term survivors among 7 mice infected with P388 leukemia, scored on day 60 at 40 mg/kg dose on day 1; type: functional; how it was run: as §4
Mus musculus [25] = test: Long-term survivors among 7 mice infected with B16 melanoma, scored on day 90 at 40 mg/kg dose on day 1; type: functional
Mus musculus [26] = test: Percent median survival time of mice injected with P388 leukemia, at a intravenous compound dose of 40 mg/kg

Cc1c2ccnc(C(=O)NCCN(C)C)c2cc2c3cc(OC(=O)N4CCN(C)CC4)ccc3n(C)c12
IC50 (B16): 2.47 µM | T/C (Mus musculus [1]): 159% | LTS (Mus musculus [2]): 0 | LTS (Mus musculus [3]): 0 | T/C (Mus musculus [4]): 146% | IC50 (L1210): 1.3 µM | T/C (Mus musculus [5]): 134%

Cc1c2ccnc(C(=O)NCCN(C)C)c2cc2c3cc(OS(C)(=O)=O)ccc3n(C)c12
IC50 (B16): 0.782 µM | T/C (Mus musculus [1]): 142% | LTS (Mus musculus [2]): 0 | T/C (Mus musculus [4]): 96% | IC50 (L1210): 0.869 µM | LTS (Mus musculus [6]): 0 | LTS (Mus musculus [7]): 0 | T/C (Mus musculus [8]): 106%

Cc1c2ccnc(C(=O)NCCN(C)C)c2cc2c3cc(OP(=O)(O)O)ccc3n(C)c12
IC50 (B16): 0.0041 µM | LTS (Mus musculus [9]): 0 | LTS (Mus musculus [2]): 1 | T/C (Mus musculus [4]): 239% | IC50 (L1210): 0.0505 µM | T/C (Mus musculus [10]): 171% | LTS (Mus musculus [6]): 1 | T/C (Mus musculus [8]): 405%

COC(=O)CCCC(=O)Oc1ccc2c(c1)c1cc3c(C(=O)NCCN(C)C)nccc3c(C)c1n2C
IC50 (B16): 0.0071 µM | T/C (Mus musculus [11]): 145% | IC50 (L1210): 0.0054 µM | LTS (Mus musculus [12]): 0 | LTS (Mus musculus [13]): 0 | T/C (Mus musculus [14]): 144% | T/C (Mus musculus [15]): 158%

CCCCCCCCCCCCN(C)C(=O)Oc1ccc2c(c1)c1cc3c(C(=O)NCCN(C)C)nccc3c(C)c1n2C
IC50 (B16): 3.26 µM | T/C (Mus musculus [16]): 100% | LTS (Mus musculus [17]): 0 | IC50 (L1210): 2.87 µM | LTS (Mus musculus [18]): 0 | T/C (Mus musculus [15]): 103% | T/C (Mus musculus [19]): 115%

Cc1c2ccnc(C(=O)NCCN(C)C)c2cc2c3cc(OC(=O)CCCCCCC(=O)O)ccc3n(C)c12
IC50 (B16): 0.0031 µM | LTS (Mus musculus [20]): 0 | T/C (Mus musculus [21]): 287% | LTS (Mus musculus [22]): 0 | IC50 (L1210): 0.0532 µM | T/C (Mus musculus [23]): >645%

CCOC(=O)CCNC(=O)Oc1ccc2c(c1)c1cc3c(C(=O)NCCN(C)C)nccc3c(C)c1n2C
IC50 (B16): 0.0057 µM | LTS (Mus musculus [24]): 0 | LTS (Mus musculus [25]): 0 | T/C (Mus musculus [11]): 95% | T/C (Mus musculus [26]): 97% | IC50 (L1210): 0.0164 µM | T/C (Mus musculus [10]): 115%

Cc1c2ccnc(C(=O)NCCN(C)C)c2cc2c3cc(OC(=O)CCCCC4CCSS4)ccc3n(C)c12 (stereo not drawn)
IC50 (B16): 0.014 µM | LTS (Mus musculus [17]): 0 | IC50 (L1210): 0.118 µM | LTS (Mus musculus [18]): 0 | T/C (Mus musculus [14]): 140% | T/C (Mus musculus [15]; 10 mg/kg): 118% and 129%

Cc1c2ccnc(C(=O)NCCN(C)C)c2cc2c3cc(OC(=O)CCCCC(=O)OCc4ccccc4)ccc3n(C)c12
IC50 (B16): 0.0584 µM | T/C (Mus musculus [11]): 124% | IC50 (L1210): 0.109 µM | LTS (Mus musculus [12]): 0 | LTS (Mus musculus [13]): 0 | T/C (Mus musculus [15]): 128% | T/C (Mus musculus [19]): 102%
